# Assay results published in ChEMBL document CHEMBL4622989, “From Bacteria to Cancer: A Benzothiazole-Based DNA Gyrase B Inhibitor Redesigned for Hsp90 C-Terminal Inhibition” (ACS Med Chem Lett, 2020).
# Calls of active or inactive are those of the source. The rule behind the calls is not given here.
# Columns and labels:
# MCF7 = assay: Antiproliferative activity against human MCF7 cells assessed as reduction in cell viability; format: functional, cell-based
# Heat shock protein HSP90 [1] = molecular target: T1, Heat shock protein HSP90 (Homo sapiens, UniProt P07900+P08238); assay: Inhibition of HSP90 at C-terminus in human SKBR3 cell lysates at 0.5 to 5 times antiproliferative EC50 after 24 hrs by Western blot analysis; format: cell-based; settings: SK-BR-3
# Outline: (§1)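 SKBr3 breast cancer cells were treated for 24 h and then lysed. Hsp90-dependent client proteins and Hsp70 in the lysates were analysed by Western blot. Geldanamycin at 500 nM served as the reference treatment. Blot images were quantified.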
# SK-BR-3 = assay: Antiproliferative activity against human SKBR3 cells assessed as reduction in cell viability; format: functional, cell-based
# Heat shock protein HSP90 [2] = molecular target: T1, Heat shock protein HSP90; assay: Inhibition of HSP90 at C-terminus in human SKBR3 cell lysates assessed as induction of Her2 protein degradation at 0.1 to 10 uM after 24 hrs by Western blot analysis; format: cell-based; settings: SK-BR-3; outline: as §1
# Heat shock protein HSP90 [3] = molecular target: T1, Heat shock protein HSP90; assay: Inhibition of HSP90 at C-terminus in human SKBR3 cell lysates assessed as induction of AKT protein degradation at 0.1 to 10 uM after 24 hrs by Western blot analysis; format: cell-based; settings: SK-BR-3; outline: as §1
# Heat shock protein HSP90 [4] = molecular target: T1, Heat shock protein HSP90; assay: Inhibition of HSP90 at C-terminus in human SKBR3 cell lysates assessed as induction of CDK4 protein degradation at 0.1 to 10 uM after 24 hrs by Western blot analysis; format: cell-based; settings: SK-BR-3; outline: as §1
# Heat shock protein HSP90 [5] = molecular target: T1, Heat shock protein HSP90; assay: Inhibition of HSP90 at C-terminus in human SKBR3 cell lysates assessed as induction of Raf1 protein degradation at 0.1 to 10 uM after 24 hrs by Western blot analysis; format: cell-based; settings: SK-BR-3; outline: as §1
# Heat shock protein HSP90 [6] = molecular target: T1, Heat shock protein HSP90; assay: Inhibition of HSP90 at N-terminus in human SKBR3 cell lysates assessed as induction of heat shock response by measuring increase in HSP70 protein level at 0.1 to 10 uM after 24 hrs by Western blot analysis; format: cell-based; settings: sk-br-3, 24 h; outline: as §1
EC50 (MCF7) [µM],EC50 (SK-BR-3) [µM],SMILES,also measured
> 50,2.41,CCOC(=O)C(=O)Nc1ccc2nc(NC(=O)c3cc(Br)c(Br)[nH]3)sc2c1,inhibition (Heat shock protein HSP90 [1]): Active
10.1,3.59,CCOC(=O)C(=O)Nc1nc2ccc(NC(=O)c3cc(Br)c(Br)[nH]3)cc2s1,–
41.3,27.9,CCOC(=O)C(=O)Nc1nc2ccc(NC(=O)c3cc(Br)c[nH]3)cc2s1,–
8.99,5.41,CCOC(=O)C(=O)Nc1ccc2nc(NC(=O)c3cc4ccccc4[nH]3)sc2c1,–
10.1,2.81,CCOC(=O)C(=O)Nc1ccc2nc(NC(=O)c3cc4cc(C)ccc4[nH]3)sc2c1,–
> 50,> 50,CC(=O)Nc1nc2ccc(NC(=O)c3cc(Br)c(Br)[nH]3)cc2s1,–

# Second part, the compound before the results:
SMILES,EC50 (MCF7) [µM],EC50 (SK-BR-3) [µM],also measured
CCOC(=O)C(=O)Nc1ccc2nc(NC(=O)c3cc4cc(CC)ccc4[nH]3)sc2c1,25.3,20.6,–
Cc1ccc2[nH]c(C(=O)Nc3nc4ccc(NC(=O)C(=O)c5ccccc5)cc4s3)cc2c1,> 50,> 50,–
CCOC(=O)C(=O)Nc1ccc2nc(NC(=O)c3ncccn3)sc2c1,> 50,> 50,–
CCOC(=O)C(=O)Nc1ccc2nc(NC(=O)c3ccc4c(c3)OCO4)sc2c1,> 50,> 50,–
COc1ccc2[nH]c(C(=O)Nc3nc4ccc(NC(=O)C(=O)c5ccccc5)cc4s3)cc2c1,> 50,> 50,–
CCOC(=O)C(=O)Nc1ccc2nc(NC(=O)c3cc4cc(OC)ccc4[nH]3)sc2c1,7.03,0.86,inhibition (Heat shock protein HSP90 [2]): Active; inhibition (Heat shock protein HSP90 [3]): Active; inhibition (Heat shock protein HSP90 [4]): Active; inhibition (Heat shock protein HSP90 [5]): Active; inhibition (INH) (Heat shock protein HSP90 [6]): Not Active
CCOC(=O)C(=O)Nc1ccc2nc(NC(=O)c3cc4ccc(OC)cc4[nH]3)sc2c1,> 50,6.7,–
CCOC(=O)C(=O)Nc1ccc2nc(NC(=O)c3ccc(OC)cc3)sc2c1,> 50,10.7,–
CC(=O)C(=O)Nc1ccc2nc(NC(=O)c3cc4ccccc4[nH]3)sc2c1,> 50,> 50,–
CCOC(=O)C(=O)Nc1nc2ccc(NC(=O)c3ccccc3)cc2s1,> 50,9.73,–
CCOC(=O)C(=O)Nc1nc2ccc(NC(=O)c3cc4ccccc4[nH]3)cc2s1,11.2,6.94,–
